Ecoli rRNA inh: selective bacterial rRNA inhibition in E. coli. E. coli WT GFP vs humanized-ribosome RFP mutants, fluorescence, 24 h; hits give low values; DMSO median 0, no signal -100. GFP signal change (wild-type ribosome), % (test concentration not listed). 1.6% of 350,000 active. AID 720706;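 active means significant combined selectivity score with lowered wild-type GFP, culture density cut under 30%, mutant RFP and density less affected; inactive means any of these conditions unmet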
ERAP1 HTS inh: ERAP1 (human) enzyme inhibition; Q9NZ08; inhibition, % at 10.7 µM; recombinant ERAP1, Leu-AMC fluorescence, 60 min; 0.15% of 340,000 active;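 active means mean replicate inhibition of at least 30%, or all replicates individually reaching that 30% level; inactive means mean below 30% and not every replicate reaching it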;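 further: 0% = neutral control wells and 100% = L-leucinethiol positive control wells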
Target sequence (Q9NZ08 whole entry, looked up): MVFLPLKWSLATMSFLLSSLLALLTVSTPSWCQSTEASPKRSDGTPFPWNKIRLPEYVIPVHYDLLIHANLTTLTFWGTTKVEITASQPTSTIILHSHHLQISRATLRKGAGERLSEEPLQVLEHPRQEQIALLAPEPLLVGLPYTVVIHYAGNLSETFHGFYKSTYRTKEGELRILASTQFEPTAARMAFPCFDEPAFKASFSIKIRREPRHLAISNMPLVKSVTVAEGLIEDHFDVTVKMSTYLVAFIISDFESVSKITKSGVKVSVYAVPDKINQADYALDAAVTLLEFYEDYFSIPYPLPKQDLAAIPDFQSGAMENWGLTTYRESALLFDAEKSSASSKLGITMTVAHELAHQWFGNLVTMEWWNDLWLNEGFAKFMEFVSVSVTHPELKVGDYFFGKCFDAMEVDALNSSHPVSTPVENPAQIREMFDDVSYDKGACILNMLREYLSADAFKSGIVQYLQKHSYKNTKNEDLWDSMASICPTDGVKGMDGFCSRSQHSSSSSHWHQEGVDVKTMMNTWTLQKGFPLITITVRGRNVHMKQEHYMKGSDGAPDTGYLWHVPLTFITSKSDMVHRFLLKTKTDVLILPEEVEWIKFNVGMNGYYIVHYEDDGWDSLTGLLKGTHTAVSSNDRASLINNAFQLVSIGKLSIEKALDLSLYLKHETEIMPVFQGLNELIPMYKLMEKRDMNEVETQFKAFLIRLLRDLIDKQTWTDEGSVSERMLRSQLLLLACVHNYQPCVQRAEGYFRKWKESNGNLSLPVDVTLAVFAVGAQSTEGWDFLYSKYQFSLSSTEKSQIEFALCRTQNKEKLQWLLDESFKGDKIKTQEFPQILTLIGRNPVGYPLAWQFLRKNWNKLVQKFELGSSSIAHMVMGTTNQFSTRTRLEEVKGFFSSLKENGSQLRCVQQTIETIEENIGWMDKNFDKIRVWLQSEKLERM
F508del corr: CFTR F508del correction in bronchial cells; 0.36% of 350,000 active; CFBE cells, YFP halide quenching; stimulated with forskolin plus potentiator P3; % fluorescence drop versus neutral controls; activity (quench increase), % at 7.58 µM;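 active means mean added fluorescence quench of at least 8% versus neutral control, with both replicates also reaching 8%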;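 further: cells transiently co-express mutant CFTR-F508del with the halide-sensitive YFP; corrector assay measuring rescue of mutant channel to the surface after 24 h compound exposure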
S100A4 MyoIIA: S100A4-myosin IIA interaction inhibition | inhibition, % at 10.7 µM | 0.14% of 360,000 active | S100A4/TAMRA-MyoIIA peptide fluorescence polarization;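 active means mean inhibition of at least 70% across replicates, with every replicate also reaching that level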
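Compound dosing: one dose per compound; test system: human S100A4 monomer with TAMRA-labelled myosin IIA peptide; probe or stimulus: TAMRA-labelled myosin IIA heavy-chain peptide probe, 5 nM; medium: HEPES buffer with Ca2+, pH 7.2; schedule: 5 min incubation before reading; benchmarks: neutral control DMSO, positive control TFP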
SIRT5 block: sirtuin-5 (human) deacylase inhibition; Q9NXA8; Purified SirT5, succinyl-peptide AMC, trypsin-coupled fluorescence; inhibition, % at 15 µM; 1.1% of 330,000 active; in the data active means inhibition above about 15%
* hit, by the source's call; · = not tested or not shown; ! = a repeat was not active. Sampled rows, rich in hits. Any-hit rate of the full collection: about 3.1%.

SMILES | Ecoli rRNA inh | ERAP1 HTS inh | F508del corr | S100A4 MyoIIA | SIRT5 block
CSc1nc(NCCN(C)C)c2sc3nc(-c4ccco4)c4c(c3c2n1)CCC4 | · | · | -13.2 | 2.6 | -1.5
Cn1nc(C(F)(F)F)c(-c2cccc(C(F)(F)F)c2)c1NC(=O)Nc1ccc(F)cc1 | -28.0* | 3.3 | 3.9 | 3.7 | -3.7
O=c1oc2ccccc2c(Nc2cc3ccccc3cc2O)c1[N+](=O)[O-] | -59.7 | 4.1 | 8.5* | 0.7 | 5.8
CCNC(=O)C[C@H]1CC[C@@H]2[C@H](COc3ccc(NC(=O)c4cccs4)cc3C(=O)N2C)O1 | 0.0 | 0.6 | -0.6 | 7.7 | -2.0
CC(=O)N1CCN(CCS(=O)(=O)c2cc(Cl)ccc2Cl)CC1 | 3.6 | 1.2 | -2.3 | -1.1 | -4.7
CC(C)NC(=O)N(C)C[C@H]1Oc2ncc(C#CC3CCCCC3)cc2C(=O)N([C@@H](C)CO)C[C@H]1C | 5.8 | · | 0.5 | · | ·
C[C@@H]1CN([C@H](C)CO)C(=O)Cc2cc(NS(=O)(=O)c3ccc(F)cc3)ccc2O[C@H]1CN(C)Cc1ccc(C(F)(F)F)cc1 | 0.5 | -2.9 | 0.4 | -3.5 | 22.9*
COc1cccc(S(=O)(=O)N[C@H]2CC[C@@H](CC(=O)NCc3ccncc3)O[C@@H]2CO)c1 | -1.1 | 0.2 | 2.4 | 0.7 | -1.5
Cc1ccc(OCc2nc(-c3ccccn3)no2)cc1 | -9.1 | -1.5 | -0.5 | -5.9 | 16.4*
CCOc1cccc(CN2CCC(N3CCC(C(=O)NCC4CCCO4)CC3)CC2)c1 (stereo not given) | 14.3 | -0.5 | -1.1 | -3.7 | 20.8*
CCOc1ccc(-n2c(=S)sc3c(=O)n(-c4ccc(F)cc4)c(SCC(=O)O)nc32)cc1 | 2.2 | 0.6 | 2.7 | -1.1 | 29.3*
Cc1cc(C)c(OCC(=O)NCC(C)(C)N2CCOCC2)c(C)c1 | -0.5 | 4.3 | 2.2 | 33.6 | 30.1*
CCOc1cc(C(=O)N=c2sccn2C)ccc1OC(F)F | -26.2* | -0.1 | 1.3 | -6.0 | 3.4
CCCC(=O)Nc1ccc2c(c1)OC[C@@H](C)N(CCC(F)(F)F)C[C@H](C)[C@H](OC)CN(C)C2=O | -4.6 | 0.4 | 1.9 | -0.9 | 4.2
C[C@@H]1CCCCO[C@H](CN(C)C(=O)C2CCCCC2)[C@@H](C)CN([C@@H](C)CO)C(=O)c2cc(NS(=O)(=O)c3ccc(F)cc3)ccc2O1 | -5.9 | 3.4 | 0.4 | 9.1 | 16.9*
O=C(Nc1ccc(S(=O)(=O)NC2=NCCCCC2)cc1)c1cccs1 | -1.5 | -1.2 | 0.0 | 0.7 | 5.2
COc1cc(-c2nc3c4ccccc4nc(=S)n3[nH]2)cc(OC)c1OC | 1.5 | 0.9 | 1.4 | -2.3 | -0.2
Nc1nc(Nc2ccccc2F)nc(N2CCOCC2)c1[N+](=O)[O-] | -19.9* | 5.5 | -3.6 | -2.0 | 4.6
C[N+]1(CC(=O)OCCCC2CCCCC2)CCCC1 | 12.8 | 107.9* | -3.9 | -3.3 | 1.2
COc1ccc(N2CCN(C(=O)[C@H](C)NC(=O)c3ccccc3Cl)CC2)cc1 | 5.7 | -0.4 | 1.7 | -0.7 | -2.5
COCC(=O)Nc1ccc2c(c1)C(=O)N(C)C[C@@H](OC)[C@@H](C)CN(Cc1cc(F)ccc1F)[C@@H](C)CO2 | -2.9 | 2.7 | -1.5 | 6.5 | 1.5
O=C(O)c1ccc2nc(-c3ccco3)c(-c3ccco3)nc2c1 | 18.2 | 20.4 | -1.4 | -0.9 | 21.9*
Cc1noc(C)c1S(=O)(=O)Nc1ccc2c(c1)C(=O)N([C@H](C)CO)C[C@@H](C)[C@@H](CN(C)C)OCCCC[C@@H](C)O2 | -1.3 | -2.9 | 1.5 | 0.9 | -3.1
NC(=O)c1cc(C(=O)c2cccc(Cl)c2Cl)c[nH]1 | -48.1* | -5.2 | -0.7 | 3.5 | -9.9
CC(C)NC(=O)Nc1ccc2c(c1)C(=O)N([C@@H](C)CO)C[C@H](C)[C@H](CN(C)Cc1ccc(-c3ccccc3)cc1)O2 | 0.0 | -0.6 | -0.5 | -9.5 | 0.4
SMILES | Ecoli rRNA inh | ERAP1 HTS inh | F508del corr | S100A4 MyoIIA | SIRT5 block
C=CC[C@H](CC(=O)N(CCO)Cc1ccccc1)C(=O)N[C@@H](COC(=O)[C@H](CC=C)CC(=O)OC(C)(C)C)Cc1c[nH]c2ccccc12 | 18.6 | 0.3 | -4.2 | 1.4 | 26.5*
COc1ccc(CN(C)C[C@H]2Oc3ccc(NS(=O)(=O)c4ccc(Cl)cc4)cc3CC(=O)N([C@@H](C)CO)C[C@@H]2C)cc1 | -4.2 | -0.9 | 0.1 | -12.6 | 26.7*
O=[N+]([O-])c1cc(Br)cc(C=Nc2ccc3c(c2)OCO3)c1O | -30.0* | -0.4 | -1.2 | -4.8 | 1.1
COc1ccc(S(=O)(=O)N(C)C[C@@H]2Oc3ncc(/C=C/c4ccccc4)cc3C(=O)N([C@@H](C)CO)C[C@@H]2C)cc1 | -4.9 | 1.0 | -3.1 | 0.2 | -6.7
COc1ccc(-c2nc3c4ccccc4ccn3c2CN2CCOCC2)cc1OC | -12.4 | 0.6 | -0.6 | 2.2 | -11.6
CCOC(=O)c1sc2nc(C)nc(NCc3cccnc3)c2c1C | 14.6 | -0.7 | -0.5 | -1.9 | 8.1
COc1ccc(C=C2SC(=S)N(CCCC(=O)Nc3ccc(C(=O)O)c(O)c3)C2=O)cc1OC | 1.4 | 35.3* | -1.8 | 2.7 | 53.2*
O=C(C[C@H]1CC[C@@H]2[C@H](COC[C@H](O)CN2C(=O)c2ccccc2)O1)Nc1nccs1 | -1.0 | 0.5 | 1.2 | -7.7 | 3.2
O=C(O)C1Nc2c(O)cccc2C2C=CCC12 (stereo not given) | 9.4 | -3.6 | -1.4 | -2.3 | 17.4*
C=C(C)CSc1cc(C)nc2c(-c3ccccc3)c(C)nn12 | -49.2* | -0.5 | -7.3 | 8.5 | -4.3
Cc1cc(SCc2ccc(Cl)cc2Cl)nc(=O)[nH]1 | -30.7* | 3.1 | -3.5 | -5.1 | -2.6
CO[C@@H]1CN(C)C(=O)c2cc(NC(=O)C3CCC3)ccc2OC[C@@H](C)N(S(=O)(=O)c2ccc(Cl)cc2)C[C@H]1C | -0.9 | 0.8 | 0.4 | 2.9 | 1.5
COc1ccc(S(=O)(=O)Nc2ccc3c(c2)C(=O)N([C@@H](C)CO)C[C@H](C)[C@@H](CN(C)Cc2ccc(Oc4ccccc4)cc2)O3)cc1 | 3.9 | -2.8 | 2.0 | 8.0 | 24.6*
COc1ccccc1-c1nc(SCC(=O)Nc2ccccc2F)n[nH]1 | -26.9* | 0.9 | -2.2 | 5.6 | -5.0
Cc1noc(C)c1NC(=O)N(C)C[C@@H]1OCCCC[C@@H](C)Oc2ccc(NS(=O)(=O)c3ccc(Cl)cc3)cc2C(=O)N([C@H](C)CO)C[C@@H]1C | 6.4 | -4.2 | -0.7 | 4.6 | -0.2
COCCNC(=O)C[C@@H]1CC[C@H]2[C@@H](COC[C@H](O)CN2Cc2cccc(-c3ccncc3)c2)O1 | 2.8 | -4.4 | -1.0 | 89.6* | 9.9
CN1[C@H](C(=O)Nc2ccccc2)[C@@H](CO)[C@@H]2Cn3c(ccc(-c4ccc(F)cc4)c3=O)[C@@H]21 | 1.2 | 3.8 | · | -2.5 | 0.6
C[C@H]1CN([C@@H](C)CO)C(=O)c2cc(NC(=O)C3CCCCC3)ccc2O[C@H]1CN(C)Cc1ccc(-c2ccccc2)cc1 | -2.5 | -0.5 | -3.6 | 7.7 | 40.2*!

High-throughput results (PubChem)
